From ChEMBL document CHEMBL4145471, “New 1,5 and 2,5-disubstituted tetrazoles-dependent activity towards surface barrier of Candida albicans” (Eur J Med Chem, 2018)
Calls of active or inactive are those of the source. No cut-off for these calls is given here.

Key:
Candida albicans [1] = test: Antifungal activity against Candida albicans ATCC 90028 assessed as reduction in cell adherence to human Caco2 cells at 256 ug/ml preincubated for 2 hrs followed by compound washout and resuspended in RPMI medium measured after 18 hrs by colony counting assay relative to control; assay type: functional; parameters: scale not given: the % may be the effect or the level left
Summary of the method: (§1)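 Yeasts grown 18 h in YEPD at 30°C, then exposed at 10^4/mL to compound in RPMI for 2 h at 35°C with shaking. Washed twice in PBS, resuspended in RPMI and added to Caco-2 monolayers (18 h culture in EMEM/10% FCS) for 2 h at 37°C, 5% CO2. Non-adherent cells rinsed off, Caco-2 lysed with water, and adherent yeasts counted as colonies on Sabouraud agar after 18 h at 30°C. Expressed as % of cells added versus untreated; three experiments.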

Candida albicans [2] = test: Antifungal activity against Candida albicans ATCC 90028 infected in Galleria mellonella larvae assessed as increase in health score at 16 ug/ml treated for 60 mins post infection measured after 48 hrs; assay type: functional, organism-based
Summary of the method: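 Larvae (195±17 mg, ethanol-disinfected) were injected with 10 µL C. albicans into the last right proleg. Compound at 16 µg/mL in RPMI (10 µL) went into the last left proleg 30 min or 1 h after infection, or 1 h or 30 min before it. A health index was scored from mobility, cocoon formation, melanization and survival, with monitoring every 24 h for 2 days. Controls were infected and PBS-injected larvae.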

Candida albicans [3] = test: Induction of early apoptosis in Candida albicans ATCC 90028 biofilms assessed as chromatin condensation at 0.03 ug/ml after 18 hrs by propidium iodide/acridine orange staining based confocal laser scanning microscopic analysis; assay type: functional, organism-based
Summary of the method: (§2)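 Caco-2-free model: the TR146 epithelial layer, 21 days post-seeding on filter inserts, was inoculated with 1.0–1.2×10^5/mL log-phase ATCC 90028 yeast. Biofilms were treated at 256, 16 or 0.0313 µg/mL for 18–48 h at 37°C in 5% CO2 and washed with PBS. Unfixed cells were stained with propidium iodide (5 µg/mL) and acridine orange, then imaged by confocal laser scanning microscopy.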

Candida albicans [4] = test: Induction of necrosis in Candida albicans ATCC 90028 protoplast at 16 ug/ml after 18 hrs Annexin V-FITC/propidium iodide staining based flow cytometry (reference value: 40.48 +/- 16.81%); assay type: functional
[5] = Toxicity in Galleria mellonella larvae assessed as survival at 256 ug/ml after 96 hrs relative to control; assay type: organism-based; details: in vivo
Summary of the method: (§3)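 Uninfected larvae, groups of 10, injected with compound in RPMI at 256, 16 or 0.0313 µg/mL; PBS-injected larvae as controls. Kept at 37°C in darkness up to 96 h, monitored daily; death is no response to physical stimuli. Mobility, cocoon formation, melanization and survival scored as health index. Three independent experiments, samples in duplicate; Wilcoxon signed-rank test vs control.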

Candida albicans [6] = test: Induction of apoptosis in Candida albicans ATCC 90028 protoplast assessed as early apoptotic cells at 16 ug/ml after 18 hrs Annexin V-FITC/propidium iodide staining based flow cytometry ( Rvb = 0.13 +/- 0.06%); assay type: functional
[7] = Toxicity in Galleria mellonella larvae assessed as survival at 16 ug/ml after 96 hrs relative to control; assay type: organism-based; details: in vivo; summary of the method: as §3
Candida albicans [8] = test: Induction of apoptosis in Candida albicans ATCC 90028 protoplast assessed as late apoptotic cells at 16 ug/ml after 18 hrs Annexin V-FITC/propidium iodide staining based flow cytometry ( Rvb = 0.20 +/- 0.28%); assay type: functional
Candida albicans [9] = test: Antifungal activity against Candida albicans ATCC 90028 assessed as reduction in cell adherence to human Caco2 cells at 16 ug/ml preincubated for 2 hrs followed by compound washout and resuspended in RPMI medium measured after 18 hrs by colony counting assay relative to control; assay type: functional; parameters: scale not given: the % may be the effect or the level left; summary of the method: as §1
Candida albicans [10] = test: Induction of apoptosis in Candida albicans ATCC 90028 protoplast assessed as viable cells at 16 ug/ml after 18 hrs Annexin V-FITC/propidium iodide staining based flow cytometry ( Rvb = 59.19 +/- 11%); assay type: functional
[11] = Toxicity in Galleria mellonella larvae assessed as survival at 0.0313 ug/ml after 96 hrs relative to control; assay type: organism-based; details: in vivo; summary of the method: as §3
Candida albicans [12] = test: Induction of necrosis in Candida albicans ATCC 90028 biofilms assessed as loss of cell membrane integrity at 0.03 ug/ml after 18 hrs by propidium iodide/acridine orange staining based confocal laser scanning microscopic analysis; assay type: functional, organism-based; summary of the method: as §2
Candida albicans [13] = test: Induction of necrosis in Candida albicans ATCC 90028 biofilms at 256 ug/ml after 18 hrs by propidium iodide/acridine orange staining based confocal laser scanning microscopic analysis; assay type: functional, organism-based; summary of the method: as §2
Candida albicans [14] = test: Antifungal activity against Candida albicans ATCC 90028 assessed as growth inhibition at 100 ug/ml after 7 days in presence of sorbitol by M27-A3 microdilution method; assay type: functional, organism-based
Summary of the method: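 Osmotic protection variant of M27-A3. Tetrazoles serially diluted (1.04-400 µg/mL) in Sabouraud dextrose broth; inoculum 1.7×10^3 CFU/mL in SDB with sorbitol at 0.8 M final. Plates at 35°C, read visually and at OD405 after 2 and 7 days; triplicate.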

Candida albicans [15] = test: Antifungal activity against Candida albicans ATCC 90028 infected in Galleria mellonella larvae assessed as increase in larvae survival at 16 ug/ml preincubated for 30 to 60 mins followed by fungal infection and measured every 24 hrs for 2 days; assay type: functional, organism-based
Summary of the method: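 G. mellonella larvae (195±17 mg, ethanol-disinfected) were given 10 µL C. albicans suspension into the last right proleg. A single 10 µL dose at 16 µg/mL in RPMI (diluted from 1600 µg/mL stock) went into the last left proleg, either 30 min or 1 h after infection or 1 h or 30 min before it. Survival was checked every 24 h for 2 days. Untreated infected larvae and PBS-injected larvae served as controls; ≥3 independent experiments, mean±SEM.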

Candida albicans [16] = test: Antifungal activity against Candida albicans ATCC 90028 assessed as total FIC index at 80 ug/ml in presence of fluconazol after 48 hrs by checkerboard-based XTT assay; assay type: functional
Summary of the method: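 Checkerboard against strain ATCC 90028, inoculum per M27-A3: fluconazole 80-1.25 µg/mL on one axis, tetrazole 80-1.25 µg/mL on the other. Plates at 35°C for 48 h, then XTT metabolic reduction read at 475 nm (660 nm reference). Activity is the drop in mean absorbance against untreated growth control. FICs and their summed FIC index are taken at 50% reduction in metabolic activity.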

Candida albicans [17] = test: Synergistic antifungal activity against Candida albicans ATCC 90028 at 1.25 ug/ml after 48 hrs in presence of 2.5 ug/ml fluconazol by checkerboard assay relative to control; assay type: functional
Summary of the method: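 Checkerboard microdilution (M27-A3) on C. albicans ATCC 90028 in RPMI 1640: fluconazole (80-1.25 µg/mL) crossed with tetrazole (80-1.25 µg/mL final), incubated at 35°C for 48 h. Growth by OD405 at 18 and 48 h, endpoint taken as 100% inhibition. FIC index = sum of the two agents' FICs; <1 synergism, >1 antagonism.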

Candida albicans [18] = test: Synergistic antifungal activity against Candida albicans ATCC 90028 at 80 ug/ml after 48 hrs in presence of fluconazol by checkerboard assay; assay type: functional

SMILES	Activity (Candida albicans [1]) [%]	Activity (Candida albicans [2])	Activity (Candida albicans [3])	Activity (Candida albicans [4]) [%]	survival at 96 h [5] [%]	Activity (Candida albicans [6]) [%]	survival at 96 h [7] [%]	Activity (Candida albicans [8]) [%]	Activity (Candida albicans [9]) [%]	Activity (Candida albicans [10]) [%]	survival at 96 h [11] [%]	Activity (Candida albicans [12])	Activity (Candida albicans [13])	growth inhibition (GI) (Candida albicans [14])	Activity (Candida albicans [15])	fractional inhibitory concentration index (FICI) (Candida albicans [16])	growth inhibition (GI) (Candida albicans [17]) [%]	fractional inhibitory concentration index (FICI) (Candida albicans [18])
CCOC(=O)CCn1nnc(-c2ccccc2)n1	59.12	inactive	Active	97.03	100	0.1	100	1.2	65.41	1.67	100	Active	Active	Active	Active	–	–	–
ClCCCn1nnnc1-c1ccccc1Cl	–	–	–	89.92	100	8	100	0.23	–	1.85	100	–	–	inactive	–	>10	99.64	–
Cc1ccc(-c2nnn(CCCN3CCOCC3)n2)cc1	–	–	–	–	–	–	–	–	14.18	–	–	–	–	–	–	>6.25	99.23	>1
